In ChEMBL document CHEMBL2390862, “Enmein-type diterpenoid analogs from natural kaurene-type oridonin: Synthesis and their antitumor biological evaluation” (Eur J Med Chem, 2013):

Key:
Bel-7402 [1] = test: Induction of mitochondrial membrane depolarization in human Bel7402 cells assessed as normal cells at 0.3 uM after 48 hrs by JC-1 staining-based flow cytometry; type: functional
Bel-7402 [2] = test: Induction of apoptosis in human Bel7402 cells assessed as early and late apoptotic cells at 0.6 uM after 2 days by Annexin-V/FITC-propidium iodide staining-based flow cytometry (reference value: 4.8 %); type: functional
Bel-7402 [3] = test: Induction of apoptosis in human Bel7402 cells assessed as early and late apoptotic cells at 0.3 uM after 2 days by Annexin-V/FITC-propidium iodide staining-based flow cytometry (reference value: 4.8 %); type: functional
Bel-7402 [4] = test: Induction of apoptosis in human Bel7402 cells assessed as late apoptotic cells at 0.6 uM after 2 days by Annexin-V/FITC-propidium iodide staining-based flow cytometry (reference value: 2.2 %); type: functional
Bel-7402 [5] = test: Induction of apoptosis in human Bel7402 cells assessed as late apoptotic cells at 0.3 uM after 2 days by Annexin-V/FITC-propidium iodide staining-based flow cytometry (reference value: 2.2 %); type: functional
Bel-7402 [6] = test: Induction of apoptosis in human Bel7402 cells assessed as late apoptotic cells at 0.15 uM after 2 days by Annexin-V/FITC-propidium iodide staining-based flow cytometry (reference value: 2.2 %); type: functional
Bel-7402 [7] = test: Induction of apoptosis in human Bel7402 cells assessed as viable cells at 0.6 uM after 2 days by Annexin-V/FITC-propidium iodide staining-based flow cytometry (reference value: 94.1 %); type: functional; conditions: Bel-7402, 48 h, read-out: Activity
Bel-7402 [8] = test: Induction of apoptosis in human Bel7402 cells assessed as viable cells at 0.3 uM after 2 days by Annexin-V/FITC-propidium iodide staining-based flow cytometry (reference value: 94.1 %); type: functional; conditions: Bel-7402, 48 h, read-out: Activity
Bel-7402 [9] = test: Induction of apoptosis in human Bel7402 cells assessed as viable cells at 0.15 uM after 2 days by Annexin-V/FITC-propidium iodide staining-based flow cytometry (reference value: 94.1 %); type: functional; conditions: Bel-7402, 48 h, read-out: Activity
Bel-7402 [10] = test: Induction of apoptosis in human Bel7402 cells assessed as early apoptotic cells at 0.6 uM after 2 days by Annexin-V/FITC-propidium iodide staining-based flow cytometry (reference value: 2.6 %); type: functional
Bel-7402 [11] = test: Induction of apoptosis in human Bel7402 cells assessed as early apoptotic cells at 0.3 uM after 2 days by Annexin-V/FITC-propidium iodide staining-based flow cytometry (reference value: 2.6 %); type: functional
Bel-7402 [12] = test: Induction of apoptosis in human Bel7402 cells assessed as necrotic cells at 0.3 uM after 2 days by Annexin-V/FITC-propidium iodide staining-based flow cytometry (reference value: 1.1 %); type: functional
Bel-7402 [13] = test: Induction of apoptosis in human Bel7402 cells assessed as necrotic cells at 0.15 uM after 2 days by Annexin-V/FITC-propidium iodide staining-based flow cytometry (reference value: 1.1 %); type: functional
Bel-7402 [14] = test: Induction of apoptosis in human Bel7402 cells after 2 days by Annexin-V/FITC-propidium iodide staining-based flow cytometry; type: functional, cell-based
Bel-7402 [15] = test: Induction of apoptosis in human Bel7402 cells at 0.6 uM after 48 hrs by propidium iodide staining-based FACS analysis (reference value: 1.67 %); type: functional
Method in brief: (§1)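 Bel-7402 cells seeded at 5.0 × 10³ cells/well and incubated 24 h at 37 °C, then exposed to test compound or DMSO solvent control for 48 h. Cells fixed in 70% ethanol, RNase-treated, PI-stained; DNA content of nuclei measured by flow cytometry.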

Bel-7402 [16] = test: Induction of apoptosis in human Bel7402 cells at 0.3 uM after 48 hrs by propidium iodide staining-based FACS analysis (reference value: 1.67 %); type: functional; method in brief: as §1
Bel-7402 [17] = test: Cell cycle arrest in human Bel7402 cells assessed as accumulation at G2/M phase at 0.3 uM after 48 hrs by propidium iodide staining-based FACS analysis (reference value: 12.60 %); type: functional; method in brief: as §1
Bel-7402 [18] = test: Cell cycle arrest in human Bel7402 cells assessed as accumulation at S phase at 0.6 uM after 48 hrs by propidium iodide staining-based FACS analysis (reference value: 39.17 %).; type: functional; method in brief: as §1
Bel-7402 [19] = test: Cell cycle arrest in human Bel7402 cells assessed as accumulation at G1 phase at 0.3 uM after 48 hrs by propidium iodide staining-based FACS analysis (reference value: 48.23 %); type: functional; method in brief: as §1
[20] = Cytotoxicity against human CaEs17 cells after 72 hrs by MTT assay; type: functional, cell-based; conditions: CaEs17, 72 h
Method in brief: (§2)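 K562, CaEs-17, Bel-7402 and MGC-803 cells in log phase seeded at 5 × 10⁴ cells/mL, incubated with or without test compounds at 37 °C, 5% CO₂; after 72 h MTT (5 mg/mL stock) added for 4 h, formazan dissolved in DMSO, OD read at 490 nm. Negative reference 0.1% DMSO, Taxol positive control. IC50 as mean ± S.D. of three independent experiments.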

Bel-7402 [21] = test: Cytotoxicity against human Bel7402 cells after 72 hrs by MTT assay; type: functional, cell-based; conditions: Bel-7402, 72 h; method in brief: as §2
MGC-803 = test: Cytotoxicity against human MGC803 cells after 72 hrs by MTT assay; type: functional, cell-based; conditions: MGC-803, 72 h; method in brief: as §2
K562 = test: Cytotoxicity against human K562 cells after 72 hrs by MTT assay; type: functional, cell-based; conditions: K562, 72 h; method in brief: as §2
Bel-7402 [22] = test: Cell cycle arrest in human Bel7402 cells assessed as accumulation at G1 phase at 0.15 uM after 48 hrs by propidium iodide staining-based FACS analysis (reference value: 48.23 %); type: functional; method in brief: as §1
Bel-7402 [23] = test: Induction of apoptosis in human Bel7402 cells assessed as reduction in Bcl2 expression after 48 hrs by Western blotting analysis; type: functional, cell-based
Method in brief: (§3)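 Bel-7402 cells treated with vehicle control or compound at 0.15, 0.3 or […] (so in the source). Lysates at […] protein per lane (so in the source) separated by 10% SDS-PAGE, transferred to nitrocellulose and immunoblotted, with β-actin measured as reference. Significance vs. vehicle control marked at P < 0.05 and P < 0.01.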

Bel-7402 [24] = test: Induction of apoptosis in human Bel7402 cells assessed as increase in Fas expression after 48 hrs by Western blotting analysis; type: functional, cell-based; method in brief: as §3
Bel-7402 [25] = test: Induction of apoptosis in human Bel7402 cells assessed as increase in caspase 9 expression after 48 hrs by Western blotting analysis; type: functional, cell-based; method in brief: as §3
Bel-7402 [26] = test: Induction of apoptosis in human Bel7402 cells assessed as increase in caspase 8 expression after 48 hrs by Western blotting analysis; type: functional, cell-based; method in brief: as §3
Bel-7402 [27] = test: Induction of apoptosis in human Bel7402 cells assessed as increase in caspase 3 expression after 48 hrs by Western blotting analysis; type: functional, cell-based; method in brief: as §3
Bel-7402 [28] = test: Induction of mitochondrial membrane depolarization in human Bel7402 cells assessed as apoptotic cells after 48 hrs by JC-1 staining-based flow cytometry; type: functional, cell-based
Method in brief: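 In triplicate, Bel-7402 cells cultured overnight, then incubated with compound (0, 0.15, 0.3, […] as printed) or vehicle for 48 h, stained with the lipophilic cationic dye JC-1. Cells with collapsed mitochondrial membrane potential counted by flow cytometry.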

Bel-7402 [29] = test: Induction of mitochondrial membrane depolarization in human Bel7402 cells assessed as normal cells at 0.6 uM after 48 hrs by JC-1 staining-based flow cytometry; type: functional

Q: For `C=C1C(=O)[C@@]23C(=O)O[C@H]4CCC(C)(C)[C@H]5[C@H](O)OC[C@@]45[C@@H]2CC[C@@H]1[C@H]3OC(=O)c1ccc(Cl)cc1`, which Activity (Bel-7402 [1]) is on record?
A: 82.4%

Q: And the Activity (Bel-7402 [2])?
A: 50.5%

Q: And the Activity (Bel-7402 [3])?
A: 33.3%

Q: What about the Activity (Bel-7402 [4]) of the same compound?
A: 28.1%

Q: What about the Activity (Bel-7402 [5]) of the same compound?
A: 18.5%

Q: What about the Activity (Bel-7402 [6]) of the same compound?
A: 5.5%

Q: What about the viability at 0.6 µM (Bel-7402 [7]) of the same compound?
A: 48.8%

Q: And the viability at 0.3 µM (Bel-7402 [8])?
A: 66.5%

Q: And the viability at 0.15 µM (Bel-7402 [9])?
A: 84.6%

Q: What about the Activity (Bel-7402 [10]) of the same compound?
A: 22.4%

Q: And the Activity (Bel-7402 [11])?
A: 14.8%

Q: And the Activity (Bel-7402 [12])?
A: 0.3%

Q: And the Activity (Bel-7402 [13])?
A: 1%

Q: What about the Activity (Bel-7402 [14]) of the same compound?
A: Dose-dependent effect

Q: What about the Activity (Bel-7402 [15]) of the same compound?
A: 31.97%

Q: And the Activity (Bel-7402 [16])?
A: 14.86%

Q: What about the Activity (Bel-7402 [17]) of the same compound?
A: 20.48%

Q: And the Activity (Bel-7402 [18])?
A: 20.17%

Q: What about the Activity (Bel-7402 [19]) of the same compound?
A: 50.28%

Q: What about the IC50 [20] of the same compound?
A: 280 nM

Q: And the IC50 (Bel-7402 [21])?
A: 870 nM

Q: What about the IC50 (MGC-803) of the same compound?
A: 1220 nM

Q: What about the IC50 (K562) of the same compound?
A: 240 nM

Q: What about the Activity (Bel-7402 [22]) of the same compound?
A: 46.18%

Q: What about the Activity (Bel-7402 [23]) of the same compound?
A: Dose-dependent effect

Q: And the Activity (Bel-7402 [24])?
A: Dose-dependent effect

Q: And the Activity (Bel-7402 [25])?
A: Dose-dependent effect

Q: And the Activity (Bel-7402 [26])?
A: Dose-dependent effect

Q: What about the Activity (Bel-7402 [27]) of the same compound?
A: Dose-dependent effect

Q: And the Activity (Bel-7402 [28])?
A: Dose-dependent effect

Q: And the Activity (Bel-7402 [29])?
A: 54.4%
